Values after ≈ are worked out from the molar mass of the structure shown. Active and inactive are the calls of the source. The rule behind the calls is not given here.
Legend:
[1] = Metabolic stability in human assessed as half life at 320 mg/kg, po by LC-MS/MS analysis; assay type: ADME, organism-based; set-up: dose 320 mg/kg, route oral
[2] = Metabolic stability in mouse assessed as half life at 320 mg/kg, po by LC-MS/MS analysis; assay type: ADME, organism-based; set-up: dose 320 mg/kg, route oral; settings: in vivo
Plasmodium falciparum [3] = assay: Antimalarial activity against blood stage Plasmodium falciparum D6 assessed as [3H]-hypoxanthine uptake after 24 hrs by scintillation counting; assay type: functional, organism-based
Plasmodium falciparum [4] = assay: Antimalarial activity against blood stage Plasmodium falciparum W2 assessed as [3H]-hypoxanthine uptake after 24 hrs by scintillation counting; assay type: functional, organism-based
Plasmodium falciparum [5] = assay: Antimalarial activity against blood stage Plasmodium falciparum TM91C235 assessed as [3H]-hypoxanthine uptake after 24 hrs by scintillation counting; assay type: functional, organism-based
Plasmodium berghei [6] = assay: Antimalarial activity against Plasmodium berghei […] mouse model assessed as causal prophylactic activity at 160 mg/kg, po administered one day before infection, on day of infection and one day post infection; assay type: functional, organism-based; set-up: dose 160 mg/kg
How it was run: (§1)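 Sporozoite-challenged exoerythrocytic mouse model using P. berghei. Compound ground and suspended in hydroxyethylcellulose with Tween 80 for oral dosing, given once daily for 3 consecutive days: day before, 4 h before, and day after sporozoite inoculation. Dose in (mg/kg)/day. Mice are scored for protection (causal prophylaxis) and for delay in patency.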

Plasmodium berghei [7] = assay: Antimalarial activity against Plasmodium berghei […] mouse model assessed as delay in patency time at 160 mg/kg, po administered one day before infection, on day of infection and one day post infection; assay type: functional; how it was run: as §1
Plasmodium berghei [8] = assay: Antimalarial activity against Plasmodium berghei […] mouse model assessed as delay in patency time at 320 mg/kg, po administered one day before infection, on day of infection and one day post infection; assay type: functional; how it was run: as §1
[9] = Metabolic stability in human assessed as half life at 160 mg/kg, po by LC-MS/MS analysis; assay type: ADME, organism-based; set-up: dose 160 mg/kg, route oral
[10] = Metabolic stability in mouse assessed as half life at 160 mg/kg, po by LC-MS/MS analysis; assay type: ADME, organism-based; set-up: dose 160 mg/kg, route oral
Plasmodium cynomolgi [11] = assay: Antimalarial activity against Plasmodium cynomolgi infected in rhesus monkey assessed as delay in patency time at 50 mg/kg, po administered one day before infection, on day of infection followed by 1 day post infection; assay type: functional
How it was run: (§2)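 Rhesus monkeys challenged with P. cynomolgi sporozoites. Oral dosing on days −1, 0 and 1 in HECT or MC vehicle, with dose in (mg/kg)/day. Read-out is the first day of patency and the delay in patency relative to vehicle-treated controls.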

Plasmodium berghei [12] = assay: Antimalarial activity against Plasmodium berghei […] mouse model assessed as causal prophylactic activity at 320 mg/kg, po administered one day before infection, on day of infection and one day post infection; assay type: functional, organism-based; set-up: dose 320 mg/kg
How it was run: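 Sporozoite-inoculated P. berghei exoerythrocytic (EE) mouse model. Compound ground and suspended in hydroxyethylcellulose plus Tween 80 for oral dosing, given once daily for 3 consecutive days: day before, 4 h before, and day after sporozoite inoculation (days −1, 0, 1). Dose in (mg/kg)/day. Read-out is mice protected per group (causal prophylaxis) or delay in patency.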

Plasmodium berghei [13] = assay: Antimalarial activity against Plasmodium berghei […] mouse model assessed as causal prophylactic activity at 40 mg/kg, po administered one day before infection, on day of infection and one day post infection; assay type: functional, organism-based; set-up: dose 40 mg/kg; how it was run: as §1
Plasmodium berghei [14] = assay: Antimalarial activity against Plasmodium berghei […] mouse model assessed as delay in patency time at 40 mg/kg, po administered one day before infection, on day of infection and one day post infection; assay type: functional; how it was run: as §1
Plasmodium cynomolgi [15] = assay: Antimalarial activity against Plasmodium cynomolgi infected in rhesus monkey assessed as delay in patency time at 1.78 mg/kg, po administered one day before infection, on day of infection followed by 1 day post infection; assay type: functional; how it was run: as §2

| Structure (SMILES) | half-life [1] [min] | half-life [2] [min] | IC50 (Plasmodium falciparum [3]) [µg/mL] | IC50 (Plasmodium falciparum [4]) [µg/mL] | IC50 (Plasmodium falciparum [5]) [µg/mL] | Activity (Plasmodium berghei [6]) | Time (Plasmodium berghei [7]) [days] | Time (Plasmodium berghei [8]) [days] | half-life [9] [min] | half-life [10] [min] | Time (Plasmodium cynomolgi [11]) [days] | Activity (Plasmodium berghei [12]) | Activity (Plasmodium berghei [13]) | Time (Plasmodium berghei [14]) [days] | Time (Plasmodium cynomolgi [15]) [days] |
| --- | --- | --- | --- | --- | --- | --- | --- | --- | --- | --- | --- | --- | --- | --- | --- |
| CCC(CC)C(=O)/N=C(\NC1=NC(=O)CN1C(C)C)Nc1ccc(Cl)c(Cl)c1 | 14 | 5 | 0.06 (≈ 0.141 µM) | 0.09 (≈ 0.211 µM) | 0.16 (≈ 0.375 µM) | inactive | 2 | 3 | – | – | – | – | – | – | – |
| CC(C)N1CC(=O)N=C1N/C(=N\C(=O)OC(C)(C)C)Nc1ccc(Cl)c(Cl)c1 | – | – | 1.6 (≈ 3.74 µM) | 0.74 (≈ 1.73 µM) | > 5 | Active | – | – | 12.8 | 15.8 | 2 | – | – | – | – |
| CC(C)/N=C(\NC1=NC(=O)CN1c1ccc(Cl)c(Cl)c1)Nc1ccc(Cl)c(Cl)c1 | – | – | 1.66 (≈ 3.51 µM) | 2.86 (≈ 6.04 µM) | 2.83 (≈ 5.98 µM) | inactive | – | 1 | 39.2 | 27.2 | – | inactive | – | – | – |
| CCC(CC)C(=O)/N=C(\NC1=NC(=O)CN1c1cccc(Cl)c1Cl)NC(C)C | 59.2 | > 60 | 0.78 (≈ 1.83 µM) | 1.55 (≈ 3.64 µM) | – | – | – | 2 | – | – | – | – | – | – | – |
| CCOC(=O)/N=C(\NC1=NC(=O)CN1C(C)C)Nc1ccc(Cl)c(Cl)c1 | 34.3 | > 60 | 2.86 (≈ 7.15 µM) | 2.8 (≈ 7 µM) | – | inactive | 2 | 2 | – | – | – | – | – | – | – |
| CN1CC(=O)N=C1NC(=N)Nc1ccc(Cl)c(Cl)c1 | – | – | 3.42 (≈ 11.4 µM) | 2.57 (≈ 8.56 µM) | 3.31 (≈ 11 µM) | inactive | – | – | > 60 | > 60 | – | – | – | – | – |
| CC(C)N1CC(=O)N=C1N/C(=N\C(=O)C(C)(C)C)Nc1ccc(Cl)c(Cl)c1 | – | – | 3.19 (≈ 7.74 µM) | 4.9 (≈ 11.9 µM) | > 1.28 | – | 3 | – | > 60 | > 60 | 0 | – | inactive | – | – |
| CC(C)(C)OC(=O)/N=C(\NC1=NC(=O)CN1C(C)(C)C)Nc1ccc(Cl)c(Cl)c1 | – | – | 2.9 (≈ 6.56 µM) | > 5 | > 5 | Active | – | – | < 10 | < 10 | – | – | – | – | – |
| CC(C)/N=C(\NC1=NC(=O)CN1C(C)C)Nc1ccc(Cl)c(Cl)c1 | 53 | 17 | 1.65 (≈ 4.46 µM) | 0.37 (≈ 0.999 µM) | > 5 | – | 1 | – | – | – | 4 | Active | – | – | – |
| CC(C)NC(=N)NC1=NC(=O)CN1c1cccc(Cl)c1Cl | 53.7 | 13.5 | 1.1 (≈ 3.35 µM) | 0.7 (≈ 2.13 µM) | 2.19 (≈ 6.67 µM) | – | – | – | – | – | – | – | – | – | – |
| CC(C)/N=C(\NC1=NC(=O)CN1C)Nc1ccc(Cl)c(Cl)c1 | > 60 | 49.8 | > 5 | > 5 | > 5 | – | 2 | – | – | – | – | – | – | – | – |
| CC/N=C(\NC1=NC(=O)CN1c1ccc(Cl)c(Cl)c1)Nc1ccc(Cl)c(Cl)c1 | > 60 | – | 2.6 (≈ 5.66 µM) | > 5 | > 5 | inactive | – | – | – | > 60 | – | – | – | – | – |
| CC(C)N1CC(=O)N=C1N/C(=N\C12CC3CC(CC(C3)C1)C2)Nc1ccc(Cl)c(Cl)c1 | – | – | 1.55 (≈ 3.35 µM) | 2.51 (≈ 5.43 µM) | 2.6 (≈ 5.62 µM) | inactive | – | – | 20.9 | 22.3 | – | – | – | – | – |
| CC(C)n1cc(OC(=O)C(C)(C)C)nc1N/C(=N\C(=O)C(C)(C)C)Nc1ccc(Cl)c(Cl)c1 | – | – | > 12 | > 12 | > 12 | inactive | – | – | > 60 | > 60 | – | – | – | – | – |
| CC(C)(C)N/C(=N/C1=NC(=O)CN1c1ccc(Cl)c(Cl)c1)Nc1ccc(Cl)c(Cl)c1 | > 60 | – | 2.45 (≈ 5.03 µM) | 2.58 (≈ 5.3 µM) | – | inactive | – | – | – | > 60 | – | – | – | – | – |
| CN1CC(=O)N=C1N/C(=N\C(=O)OC(C)(C)C)Nc1ccc(Cl)c(Cl)c1 | – | – | 1.26 (≈ 3.15 µM) | 1.72 (≈ 4.3 µM) | 2.54 (≈ 6.35 µM) | – | 1 | – | < 10 | < 10 | – | – | – | 2 | – |
| CC(C)N1CC(=O)N=C1N/C(=N/c1ccc(Cl)c(Cl)c1)N1CCCC1 | – | – | > 5 | 2.2 (≈ 5.75 µM) | > 5 | – | 2 | – | > 60 | > 60 | – | – | – | – | – |
| COc1cc(NC(C)CCCN)c2ncccc2c1 (stereo not given) [PRIMAQUINE] | – | – | – | – | – | – | – | – | – | – | – | – | – | – | 5 |
| CC(C)N1CC(=O)N=C1NC(=N)Nc1ccc(Cl)c(Cl)c1 | – | – | 3.42 (≈ 10.4 µM) | 2.57 (≈ 7.83 µM) | 3.31 (≈ 10.1 µM) | inactive | – | – | > 60 | 40 | – | – | – | 6 | – |
| CC(C)N1CC(=O)N=C1N/C(=N/c1ccc(Cl)c(Cl)c1)N1CCCCC1 | – | – | > 5 | 1.98 (≈ 5 µM) | – | inactive | – | – | 28 | 18 | – | – | – | – | – |
| CC(C)N/C(=N/C(=O)OC(C)(C)C)NC1=NC(=O)CN1c1cccc(Cl)c1Cl | > 60 | > 60 | 0.56 (≈ 1.31 µM) | 0.63 (≈ 1.47 µM) | 0.9 (≈ 2.1 µM) | – | – | – | – | – | – | – | – | – | – |
| CC(C)(C)N1CC(=O)N=C1NC(=N)Nc1ccc(Cl)c(Cl)c1 | – | – | 2.75 (≈ 8.04 µM) | 1.01 (≈ 2.95 µM) | > 5 | – | 2 | – | > 60 | > 60 | – | Active | – | – | – |
| CC(C)N/C(=N\C(=O)C(C)(C)C)NC1=NC(=O)CN1c1ccc(Cl)c(Cl)c1 | 40.5 | 13.5 | 4.65 (≈ 11.3 µM) | 4.87 (≈ 11.8 µM) | – | – | 2 | 2 | – | – | – | – | – | – | – |
| CC(C)N1CC(=O)N=C1N/C(=N\C(C)(C)C)Nc1ccc(Cl)c(Cl)c1 | – | – | 3 (≈ 7.81 µM) | 1.49 (≈ 3.88 µM) | 5.2 (≈ 13.5 µM) | inactive | – | – | 39.7 | 1.72 | – | – | – | – | – |
| CCOC(=O)/N=C(/NC1=NC(=O)CN1c1ccc(Cl)c(Cl)c1)NC(C)C | > 60 | > 60 | 0.15 (≈ 0.375 µM) | 0.25 (≈ 0.625 µM) | – | – | – | – | – | – | – | inactive | – | – | – |
| CC/N=C(\NC1=NC(=O)CN1C(C)C)Nc1ccc(Cl)c(Cl)c1 | – | – | 3.38 (≈ 9.49 µM) | 2.27 (≈ 6.37 µM) | 3.01 (≈ 8.45 µM) | – | – | – | – | – | – | – | – | – | – |
